# Reference: ChEMBL document CHEMBL1154571, “A cytotoxic sesquiterpene caffeate from the liverwort Bazzanianovae-zelandiae” (2000)
# Assays:
# Assay type in all cases: functional
# P388 [1] = experiment: Cytotoxicity against mouse P388 cells after 72 hrs by MTT assay
# Method in brief: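 P-388D1 murine leukemia cells (ATCC CCL 46) were incubated 72 h with a two-fold dilution series of sample. Growth was read by MTT tetrazolium staining absorbance. The concentration giving 50% of solvent-control growth was determined. Values are means of replicates. Mitomycin C at 0.06 μg/mL served as positive control.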
# P388 [2] = experiment: Cytotoxicity against mouse P388 cells at 0.06 ug/mL after 72 hrs by MTT assay; settings: P388, 72 h, read-out: GI
# Method in brief: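 Mitomycin C positive control at 0.06 μg/mL on P-388D1 murine leukemia cells (ATCC CCL 46), 72 h incubation. Growth was read by MTT tetrazolium absorbance and expressed as percent inhibition relative to a solvent control.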
# [3] = Cytotoxicity against human NCI60 cells
# CCRF-CEM = experiment: Cytotoxicity against human CCRF-CEM cells
# NCI-H522 = experiment: Cytotoxicity against human NCI-H522 cells
# [4] = Mus musculus, P388, 72 h, read-out: GI50
SMILES,GI50 (P388 [1]; [4]),other results
C=C1CCC2CC1C(C)(C)CC(OC(=O)/C=C/c1ccc(O)c(O)c1)/C=C\2C (stereo unspecified) [BAZZANENEYL CAFFEATE],0.9 µg/mL,–
O=C(O)/C=C/c1ccc(O)c(O)c1 [CAFFEIC ACID],> 25 µg/mL,–
O=C(/C=C/c1ccc(O)c(O)c1)O[C@H](C(=O)O)[C@H](OC(=O)/C=C/c1ccc(O)c(O)c1)C(=O)O [CHICORIC ACID],> 25 µg/mL,–
CO[C@@]12[C@H](COC(N)=O)C3=C(C(=O)C(C)=C(N)C3=O)N1C[C@@H]1N[C@@H]12 [MITOMYCIN],–,inhibition of growth at 0.06 µg/mL (P388 [2]): 43%
C[C@@H]1CC[C@@]2(C)[C@H](C)/C(=C/CO)CC[C@@]12C [NAVICULOL],> 25 µg/mL,–
C[C@@H]1CC[C@@]2(C)[C@H](C)/C(=C\COC(=O)/C=C/c3ccc(O)c(O)c3)CC[C@@]12C [NAVICULYL CAFFEATE],0.8 µg/mL,GI50 (P388 [1]): 1.1 µg/mL; GI50 [3]: 2.5 µg/mL; GI50 (CCRF-CEM): 0.4 µg/mL; GI50 (NCI-H522): 0.5 µg/mL
CC(C)=CCOC(=O)/C=C/c1ccc(O)c(O)c1 [PRENYL CAFFEATE],6.9 µg/mL,–
